pIC50, pKi: −log10 of the molar value. Calls of active or inactive are those of the source. The rule behind the calls is not given here.
Columns and labels:
[1] = organism: Homo sapiens; test: Selectivity ratio of Ki for PI3Kdelta (unknown origin) to Ki for PI3Kgamma (unknown origin)
[2] = organism: Homo sapiens; test: Selectivity ratio of Ki for PI3Kalpha (unknown origin) to Ki for PI3Kgamma (unknown origin)
[3] = biological target: T1, Phosphatidylinositol 4,5-bisphosphate 3-kinase catalytic subunit gamma isoform (Homo sapiens, UniProt P48736); test: Inhibition of PI3Kgamma (unknown origin) using PIP2 as substrate after 15 mins in presence of [33P-ATP] by liquid scintillation counting method
T1 sequence (P48736 whole entry, canonical isoform): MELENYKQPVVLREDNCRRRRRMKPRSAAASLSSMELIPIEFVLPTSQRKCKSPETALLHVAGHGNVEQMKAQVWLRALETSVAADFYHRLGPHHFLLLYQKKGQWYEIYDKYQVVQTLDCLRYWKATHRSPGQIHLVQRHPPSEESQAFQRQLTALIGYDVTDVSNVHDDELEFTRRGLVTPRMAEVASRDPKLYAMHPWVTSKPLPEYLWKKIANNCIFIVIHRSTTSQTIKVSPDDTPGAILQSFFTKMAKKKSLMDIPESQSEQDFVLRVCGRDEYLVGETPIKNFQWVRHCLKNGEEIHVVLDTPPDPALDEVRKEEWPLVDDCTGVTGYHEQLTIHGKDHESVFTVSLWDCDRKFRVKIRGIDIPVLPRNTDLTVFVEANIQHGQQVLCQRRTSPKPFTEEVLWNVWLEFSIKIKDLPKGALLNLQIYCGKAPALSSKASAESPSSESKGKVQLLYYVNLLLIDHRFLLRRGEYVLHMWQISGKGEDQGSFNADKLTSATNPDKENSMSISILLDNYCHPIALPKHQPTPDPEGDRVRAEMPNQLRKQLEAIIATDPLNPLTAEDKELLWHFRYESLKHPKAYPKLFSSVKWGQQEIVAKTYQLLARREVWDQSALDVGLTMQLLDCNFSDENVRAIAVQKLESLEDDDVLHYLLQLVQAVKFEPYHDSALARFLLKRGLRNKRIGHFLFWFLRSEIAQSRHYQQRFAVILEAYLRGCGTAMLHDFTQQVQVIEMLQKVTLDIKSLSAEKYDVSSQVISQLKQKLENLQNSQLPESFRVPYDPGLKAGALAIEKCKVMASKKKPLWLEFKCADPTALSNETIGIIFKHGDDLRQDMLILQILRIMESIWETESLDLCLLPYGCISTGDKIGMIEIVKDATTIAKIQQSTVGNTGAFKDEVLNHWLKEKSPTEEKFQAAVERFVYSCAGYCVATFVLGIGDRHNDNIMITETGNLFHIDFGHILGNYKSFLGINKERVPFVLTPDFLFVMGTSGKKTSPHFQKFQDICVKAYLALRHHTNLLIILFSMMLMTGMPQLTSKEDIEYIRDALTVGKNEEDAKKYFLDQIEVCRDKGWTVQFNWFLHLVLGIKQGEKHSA

[4] = organism: Homo sapiens; test: Selectivity ratio of Ki for PI3Kbeta (unknown origin) to Ki for PI3Kgamma (unknown origin)
[5] = tested on: Mus musculus; test: Anti-inflammatory activity in MOG (35 to 55 residues)-induced EAE C57BL/6 mouse model assessed as inhibition of development of clinical symptoms at 1 mg/kg, po qd measured on day 8 post MOG (35 to 55 residues) immunization; format: functional, organism-based
[6] = Intrinsic clearance in rat hepatocytes assessed per million cells; format: ADME, cell-based, Hepatocyte; details: read-out: CLH
Procedure, shortened: (§1)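 Intrinsic clearance in rat, dog, monkey and human hepatocytes; units µL/min/M cells.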

[7] = Lipophilicity, log D of the compound at pH 7.4; format: physicochemical; details: buffer
[8] = Clearance in iv dosed rat; format: ADME, organism-based; details: in vivo
Procedure, shortened: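 Rat, dog and monkey PK after dosing; clearance in mL/min/Kg.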

[9] = Intrinsic clearance in human hepatocytes assessed per million cells; format: ADME, cell-based, Hepatocyte; details: read-out: CLH; procedure, shortened: as §1
[10] = tested on: MDR1; test: Efflux ratio of permeability from basolateral to apical over apical to basolateral side in MDCK cells harboring MDR1; format: ADME, cell-based, Canis lupus familiaris; details: dog
Procedure, shortened: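 MDR1-MDCK monolayers; bidirectional transport. A-B permeability in x10-6 cm/s; efflux taken as the B-A/A-B ratio.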

[11] = Half life in iv dosed rat; format: ADME, organism-based; details: in vivo
[12] = biological target: T1, Phosphatidylinositol 4,5-bisphosphate 3-kinase catalytic subunit gamma isoform; test: Inhibition of PI3Kgamma in human THP1 cells assessed as inhibition of MCP1-induced Akt phosphorylation at […] residue preincubated for 1 hr followed by MCP1 stimulation for 3 mins by FACS analysis; format: cell-based
Procedure, shortened: (§2)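 Akt phosphorylation was induced by MCP-1 in THP-1 cells or in splenocytes.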

[13] = biological target: Phosphatidylinositol-4,5-bisphosphate 3-kinase, catalytic subunit gamma (Rattus norvegicus, UniProt D3ZFJ0); test: Inhibition of PI3Kgamma in rat spleenocytes assessed as inhibition of MCP1-induced Akt phosphorylation at […] residue preincubated for 1 hr followed by MCP1 stimulation for 3 mins by FACS analysis; format: cell-based; procedure, shortened: as §2
Chain of Phosphatidylinositol-4,5-bisphosphate 3-kinase, catalytic subunit gamma (D3ZFJ0 whole entry, the tested form may be a part): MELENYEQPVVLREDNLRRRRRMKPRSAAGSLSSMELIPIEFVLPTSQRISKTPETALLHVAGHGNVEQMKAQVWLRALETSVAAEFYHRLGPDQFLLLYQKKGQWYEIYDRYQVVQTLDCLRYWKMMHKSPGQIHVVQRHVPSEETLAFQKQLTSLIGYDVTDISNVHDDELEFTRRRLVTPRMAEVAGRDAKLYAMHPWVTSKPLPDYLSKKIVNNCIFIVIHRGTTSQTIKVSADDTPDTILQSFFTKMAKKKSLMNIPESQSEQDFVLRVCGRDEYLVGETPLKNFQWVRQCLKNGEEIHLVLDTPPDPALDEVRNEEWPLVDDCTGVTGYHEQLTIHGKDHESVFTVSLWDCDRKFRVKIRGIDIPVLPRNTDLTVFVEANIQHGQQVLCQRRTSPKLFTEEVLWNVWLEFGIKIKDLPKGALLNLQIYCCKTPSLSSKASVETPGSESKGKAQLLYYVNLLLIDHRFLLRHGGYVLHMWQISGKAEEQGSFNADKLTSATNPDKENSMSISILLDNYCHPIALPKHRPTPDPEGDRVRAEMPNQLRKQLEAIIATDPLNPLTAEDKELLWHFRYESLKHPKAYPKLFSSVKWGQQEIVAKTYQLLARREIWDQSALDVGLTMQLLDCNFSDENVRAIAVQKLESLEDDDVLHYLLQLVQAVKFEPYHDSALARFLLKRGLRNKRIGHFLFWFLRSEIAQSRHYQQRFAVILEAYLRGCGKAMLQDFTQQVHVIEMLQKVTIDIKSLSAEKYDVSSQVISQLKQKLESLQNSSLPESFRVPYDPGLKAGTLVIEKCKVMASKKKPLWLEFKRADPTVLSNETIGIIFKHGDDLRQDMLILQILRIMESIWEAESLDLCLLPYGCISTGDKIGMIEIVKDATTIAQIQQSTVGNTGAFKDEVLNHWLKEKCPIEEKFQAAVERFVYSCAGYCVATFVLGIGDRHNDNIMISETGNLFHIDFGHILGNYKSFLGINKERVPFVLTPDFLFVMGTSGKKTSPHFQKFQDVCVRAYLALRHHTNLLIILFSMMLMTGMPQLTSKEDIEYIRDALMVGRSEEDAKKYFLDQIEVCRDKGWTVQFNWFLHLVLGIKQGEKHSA

[14] = tested on: Mus musculus; test: Anti-inflammatory activity in MOG (35 to 55 residues)-induced EAE C57BL/6 mouse model assessed as inhibition of development of clinical symptoms at 3 to 30 mg/kg, po bid […]; format: functional, organism-based
Procedure, shortened: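 C57BL6 mice immunized with myelin oligodendrocyte glycoprotein in complete Freund's adjuvant containing Mycobacterium tuberculosis. Oral dosing BID at 3, 10 and 30 mg/Kg began at a clinical score of 0.5-1. Vehicle and positive-control groups were run alongside. Read-out: clinical EAE score plotted against time after onset.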

Row | Ratio Ki [1] | Ratio Ki [2] | pKi [3] | Ratio Ki [4] | SMILES | other results
1 | – | – | 8.40 to 8.52 | – | COc1cc(-c2ccc3c(n2)CN(c2cnn(CC#N)c2)C3=O)cnc1OC | –
2 | 3 | 5 | 7.22 | 9 | COc1cc(-c2ccc3c(n2)CN(c2cnn(C)c2)C3=O)cnc1OC | efflux ratio [10]: 2.5
3 | 5 | 22 | 8.05 | 12 | COc1cc(-c2ccc3c(n2)CN(c2cnn(CC(F)F)c2)C3=O)cnc1OC | –
4 | 4 | 11 | 7.70 | 10 | COc1cc(-c2ccc3c(n2)CN(c2cnn(CCC#N)c2)C3=O)cnc1OC | –
5 | 10 | 15 | 7.55 | 25 | COc1cc(-c2ccc3c(n2)CN(c2cnn(C(C)(C)C#N)c2)C3=O)cnc1OC | –
6 | 14 | 25 | 8.10 | 39 | CCn1cc(N2Cc3nc(-c4cnc(OC)c(OC)c4)ccc3C2=O)cn1 | –
7 | – | – | 8.40 | – | COc1cc(-c2ccc3c(n2)CN(c2cnn(CC(F)(F)F)c2)C3=O)cnc1OC | pIC50 [12]: 6.55
8 | 12 | 11 | 8.05 | 25 | C#CCn1cc(N2Cc3nc(-c4cnc(OC)c(OC)c4)ccc3C2=O)cn1 | –

The next lines start with the compound.

Row | SMILES | Ratio Ki [1] | Ratio Ki [2] | pKi [3] | Ratio Ki [4] | other results
9 | COc1cc(-c2ccc3c(n2)CN(c2cn[nH]c2)C3=O)cnc1OC | 42 | 34 | 7.96 | 32 | –
10 | CCCCCCCCc1ccc(CCC(N)(CO)CO)cc1 | – | – | – | – | Activity [5]: Active
11 | COc1ccc(-c2ccc3c(c2)CN(c2cccc(CC#N)c2)C3=O)cc1OC | 7 | > 25 | 6.80 | > 25 | hepatocyte CLint [6]: 111 µL/min/1e6 cells; logD [7]: 4.1; clearance [8]: 6.96 L/h/kg; hepatocyte CLint [9]: 26 µL/min/1e6 cells
12 | COc1cc(-c2ccc3c(n2)C(C)(C)N(c2cnn(CC(F)(F)F)c2)C3=O)cnc1OC | 10 | 33 | 7.96 | 12 | half-life [11]: 6.6 h; clearance [8]: 0.378 L/h/kg; pIC50 [12]: 6.47
13 | COc1cc(-c2ccc3c(c2)CN(c2cccc(CC#N)c2)C3=O)cnc1OC | 16 | 40 | 7.46 | 11 | hepatocyte CLint [6]: 88 µL/min/1e6 cells; clearance [8]: 9.6 L/h/kg; hepatocyte CLint [9]: 30 µL/min/1e6 cells
14 | COc1cc(-c2ccc3c(n2)[C@@H](C)N(c2cnn(CC(F)(F)F)c2)C3=O)cnc1OC | – | – | – | – | pIC50 [13]: 6.68; Activity [14]: Active
15 | COc1cc(-c2ccc3c(c2)CN(c2cnn(CC#N)c2)C3=O)cnc1OC | 17 | 51 | 8.22 | 27 | clearance [8]: 3.36 L/h/kg

From ChEMBL document CHEMBL4118224, “Design and Synthesis of a Novel Series of Orally Bioavailable, CNS-Penetrant, Isoform Selective Phosphoinositide 3-Kinase γ (PI3Kγ) Inhibitors with Potential for the Treatment of Multiple Sclerosis (MS)” (J Med Chem, 2018)
